We go through two molecules from ChEMBL document CHEMBL4190252, “Synthesis, antitumor activity and CDK1 inhibiton of new thiazole nortopsentin analogues” (Eur J Med Chem, 2017).

One may read the IC50 as the concentration at which inhibition is half-maximal.

For experiment [1], the system named is MCF7. Put plainly: Cell cycle arrest in human MCF7 cells assessed as accumulation at G2/M phase at GI50 concentration after 48 hrs by propidium iodide-staining based flow cytometry. It is filed as functional. The procedure, abridged: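 Cells were trypsinized, washed in cold PBS, and 1 x 10^6 cells stained with 20 µg/ml PI plus 200 µg/ml RNase for 30 min at room temperature in the dark. At least 1x 10^4 cells were analysed by flow cytometry. Mean±SD of three experiments in triplicate.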
For orientation: In flow cytometry, cells or beads pass a laser one at a time.

The subject of experiment [2] is MCF7. Nature of the experiment: Induction of apoptosis in human MCF7 cells assessed as necrotic cells at 5 x 10^-8 M after 72 hrs by Annexin V/propidium iodide double staining-based flow cytometry (reference value: 0.1%). It is filed as functional. Summed up:
(§1)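 MCF-7 cells were grown in RPMI with 10% FBS, 2 mM L-glutamine and antibiotics at 37 °C in 5% CO2. They were seeded at 2.0 x 10^5 cells/cm2 in triplicate, left to adhere overnight, then treated for 72 h; DMSO 0.1% served as vehicle. Trypsinised cells at 2.0 x 10^5/mL were stained with annexin V-FITC and PI for 15 min at room temperature in the dark. At least 1.0 x 10^4 cells were gated into viable, early apoptotic, late apoptotic and necrotic quadrants.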

Experiment [3] deals with MCF7. Put plainly: Induction of apoptosis in human MCF7 cells assessed as viable cells at 5 x 10^-8 M after 72 hrs by Annexin V/propidium iodide double staining-based flow cytometry (reference value: 98.9%). Particulars: MCF7, 72 h, read-out: Activity. It is filed as functional. Summed up:
as §1

Experiment [4] has as its system MCF7. Put plainly: Induction of apoptosis in human MCF7 cells assessed as early apoptotic cells at 5 x 10^-8 M after 72 hrs by Annexin V/propidium iodide double staining-based flow cytometry (reference value: 1%). Format: functional. The procedure, abridged:
as §1

Experiment [5] concerns the target Cyclin-dependent kinase 1/cyclin B1 (Homo sapiens, UniProt P06493). Nature of the experiment: Inhibition of recombinant human full length His-tagged CDK1/cyclin B expressed in baculovirus expression system after 60 mins in presence of omnia peptide substrate by fluorescence based assay. The procedure, abridged: (§2)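 Recombinant human CDK1/cyclin B in kinase buffer with Omnia peptide substrate, ATP and DTT, with inhibitor at 0.1–10 µM. Reactions ran for 60 min at 30 °C, with fluorescence read at ex 360/em 485 nm. Initial velocity came from the RFU-versus-time slope and was plotted against concentration for a dose-response IC50 fit. Values are mean±SD of two determinations.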

Experiment [6] concerns MCF7. Nature of the experiment: Induction of apoptosis in human MCF7 cells assessed as late apoptotic cells at 5 x 10^-8 M after 72 hrs by Annexin V/propidium iodide double staining-based flow cytometry (reference value: 0%). It is filed as functional. The procedure, abridged: as §1
In experiment [7] the target is Cyclin-dependent kinase 1/cyclin B1 (Homo sapiens) (UniProt P06493+P14635). Put plainly: Inhibition of recombinant human full length His-tagged CDK1/cyclin B expressed in baculovirus expression system at 0.1 to 10 uM after 60 mins in presence of omnia peptide substrate by fluorescence based assay. The procedure, abridged:
as §2

Each structure is given as a SMILES string. The source made the active and inactive calls. The calls are words filed in the database; no cut-off is given here.

Cyclin-dependent kinase 1/cyclin B1 (Homo sapiens), sequence (P06493 whole entry, looked up): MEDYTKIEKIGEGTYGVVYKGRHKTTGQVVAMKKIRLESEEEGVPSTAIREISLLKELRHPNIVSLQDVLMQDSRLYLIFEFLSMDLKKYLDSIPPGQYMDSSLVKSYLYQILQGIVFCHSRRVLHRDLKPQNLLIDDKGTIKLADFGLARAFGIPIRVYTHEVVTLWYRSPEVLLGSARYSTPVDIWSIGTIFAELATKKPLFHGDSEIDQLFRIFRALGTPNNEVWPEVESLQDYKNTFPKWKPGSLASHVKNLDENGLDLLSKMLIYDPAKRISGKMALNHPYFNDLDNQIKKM
Cyclin-dependent kinase 1/cyclin B1 (Homo sapiens), sequence (P14635 whole entry, looked up): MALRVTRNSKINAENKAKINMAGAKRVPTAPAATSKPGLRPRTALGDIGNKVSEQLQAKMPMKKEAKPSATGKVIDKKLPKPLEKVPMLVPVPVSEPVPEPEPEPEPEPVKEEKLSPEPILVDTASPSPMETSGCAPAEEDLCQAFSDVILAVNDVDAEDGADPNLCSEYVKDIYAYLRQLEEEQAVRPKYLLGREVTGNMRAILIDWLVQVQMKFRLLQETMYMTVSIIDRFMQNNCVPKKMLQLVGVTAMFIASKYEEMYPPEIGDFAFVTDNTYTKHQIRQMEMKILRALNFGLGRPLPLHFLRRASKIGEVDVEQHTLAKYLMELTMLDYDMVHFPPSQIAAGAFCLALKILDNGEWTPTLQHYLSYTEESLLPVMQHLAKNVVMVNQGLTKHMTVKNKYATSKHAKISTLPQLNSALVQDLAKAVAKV
Cyclin-dependent kinase 1/cyclin B1, sequence (P06493 whole entry): as the sequence (P06493 whole entry, looked up) above
Cyclin-dependent kinase 1/cyclin B1, sequence (P14635 whole entry, further chain): as the sequence (P14635 whole entry, looked up) above

For `COCCn1cc(-c2nc(-c3c[nH]c4ncccc34)cs2)c2cc(OC)ccc21`, the Activity is reported as more than 50% in the experiment on MCF7 [1], 0% in the experiment with MCF7 [2], 54.2% in the experiment with MCF7 [4] and 0.1% in the experiment on MCF7 [6]. The viability at 0.05 µM in the experiment with MCF7 [3] stood at 45.8%. Moreover, the IC50 in experiment [5] was 1140 nM.

With `COCCn1cc(-c2csc(-c3c[nH]c4ccc(Br)cc34)n2)c2cccnc21`, in experiment [7], the inhibition entry was “inactive”.
